# Reference: ChEMBL document CHEMBL4706580, “4-Amino-1,2,4-triazole-3-thione-derived Schiff bases as metallo-β-lactamase inhibitors” (Eur J Med Chem, 2020)
# The source made the active and inactive calls. The rule behind the calls is not given here.
# How the values were obtained:
# [1] = Inhibition of beta-lactamase VIM-2 (unknown origin) expressed in Escherichia coli LZ2310 assessed as potentiation of cefoxitin antibacterial activity by measuring cefoxitin induced diameter of inhibition zone at 80 uM incubated for 18 hrs by disk diffusion method (reference value: 14 mm)
# Outline: (§1)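 Efflux-deficient E. coli LZ2310 (NorE, MdfA, AcrA knocked out) carrying pLB-II with the cloned MBL gene. Mueller-Hinton, CLSI disk diffusion; antibiotic disks (30 µg cefoxitin for VIM-2, 10 µg ampicillin for VIM-4, 30 µg ceftazidime for NDM-1/IMP-1) loaded with inhibitor in DMSO (≤15 µL). Zone diameter after 18 h, 35 ± 1 °C; DMSO and 220 µg EDTA controls. Triplicate.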
# [2] = Inhibition of beta-lactamase CphA (unknown origin) expressed in Escherichia coli BL21(DE3) using imipenem as substrate by measuring substrate hydrolysis at 100 uM by spectrophotometric analysis
# Outline: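 Enzyme 0.2–0.8 nM in 15 mM cacodylate pH 6.5, no added zinc, pre-incubated 30 min at 21 °C with inhibitor (100 μM screen). Imipenem substrate added from 10 mM stock; hydrolysis at 300 nm, 30 °C. Residual activity vs three uninhibited samples; Ki (1–100 μM inhibitor) by Hanes linearization, competitive model. Triplicate.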
# [3] = Inhibition of beta-lactamase IMP-1 (unknown origin) expressed in Escherichia coli BL21(DE3) using imipenem as substrate by measuring substrate hydrolysis at 100 uM by spectrophotometric analysis
# Outline: (§2)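 Purified enzyme (overproduced in E. coli BL21(DE3), pET-9a; ion-exchange and gel filtration), 1-70 nM final. Reporter substrate 150 μM imipenem, read at 300 nm, 30 °C, 50 mM HEPES pH 7.5. Single-point screen at 100 or 200 μM; Ki from v0/vi vs [I] (0.5–1,000 μM final) assuming competitive inhibition, or Dixon plot. Triplicate.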
# [4] = Inhibition of beta-lactamase VIM-2 (unknown origin) expressed in Escherichia coli XL-1 assessed as potentiation of cefoxitin antibacterial activity by measuring cefoxitin induced diameter of inhibition zone at 80 uM incubated for 18 hrs by disk diffusion method (reference value: 8 mm)
# Outline: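 Wild-type efflux E. coli XL-1 Blue transformed with pLB-II-VIM-2. Mueller-Hinton disk diffusion per CLSI, 30 µg cefoxitin disks loaded with inhibitor dissolved in DMSO (≤15 µL). Growth-inhibition zone measured after 18 h at 35 ± 1 °C; DMSO negative and 220 µg EDTA positive controls. Triplicate.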
# [5] = Inhibition of beta-lactamase NDM1 (unknown origin) expressed in Escherichia coli BL21(DE3) using cefotaxime/nitrocefin as substrate by measuring substrate hydrolysis at 50 uM by spectrophotometric analysis
# [6] = Inhibition of beta-lactamase VIM2 (unknown origin) expressed in Escherichia coli BL21(DE3) using imipenem as substrate by measuring substrate hydrolysis by spectrophotometric analysis; outline: as §2
# [7] = Inhibition of beta-lactamase VIM4 (unknown origin) expressed in Escherichia coli BL21(DE3) using imipenem as substrate by measuring substrate hydrolysis at 100 uM by spectrophotometric analysis; outline: as §2
# [8] = Inhibition of beta-lactamase L1 (unknown origin) expressed in Escherichia coli BL21(DE3) using nitrocefin as substrate by measuring substrate hydrolysis at 100 uM preincubated for 30 mins by spectrophotometric analysis
# Outline: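 Enzyme 0.2–0.8 nM in 25 mM HEPES pH 7.5 with 50 μM ZnCl2 final, pre-incubated 30 min at 21 °C with inhibitor (100 μM screen). Nitrocefin 100 μM final, read at 482 nm, 30 °C. Residual activity vs three uninhibited samples; Ki (1–100 μM inhibitor) from Hanes linearization, competitive model. Triplicate.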
# [9] = Inhibition of beta-lactamase IMP-1 (unknown origin) expressed in Escherichia coli BL21(DE3) using imipenem as substrate by measuring substrate hydrolysis at 200 uM by spectrophotometric analysis; outline: as §2
# [10] = Inhibition of beta-lactamase NDM-1 (unknown origin) expressed in Escherichia coli LZ2310 assessed as potentiation of ceftazidime antibacterial activity by measuring ceftazidime induced diameter of inhibition zone at 80 uM incubated for 18 hrs by disk diffusion method (reference value: 15 mm); outline: as §1
# [11] = Inhibition of beta-lactamase NDM1 (unknown origin) expressed in Escherichia coli BL21(DE3) using cefotaxime/nitrocefin as substrate by measuring substrate hydrolysis by spectrophotometric analysis
# Outline: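 His-tagged enzyme from E. coli BL21(DE3) pET-15b, affinity-purified, 1-70 nM final. Reporter substrate 120 μM cefotaxime (260 nm) or 100 μM nitrocefin (482 nm), 30 °C, 50 mM HEPES pH 7.5. Inhibitor 0.5–1,000 μM final; competitive Ki from v0/vi vs [I] slope or Dixon plot. Triplicate.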
# [12] = Inhibition of beta-lactamase VIM2 (unknown origin) expressed in Escherichia coli BL21(DE3) using imipenem as substrate by measuring substrate hydrolysis at 100 uM by spectrophotometric analysis; outline: as §2
# [13] = Inhibition of beta-lactamase VIM4 (unknown origin) expressed in Escherichia coli BL21(DE3) using imipenem as substrate by measuring substrate hydrolysis by spectrophotometric analysis; outline: as §2
# Escherichia coli [14] = assay: Synergistic antibacterial activity against NDM-1 producing Escherichia coli assessed as MIC of imipenem at 32 ug/ml by broth microdilution method; type: functional; conditions: dose 32 µg/ml
# Escherichia coli [15] = assay: Synergistic antibacterial activity against NDM-1 producing Escherichia coli assessed as MIC of meropenem at 32 ug/ml by broth microdilution method; type: functional; conditions: dose 32 µg/ml
# Escherichia coli [16] = assay: Synergistic antibacterial activity against NDM-1 producing Escherichia coli assessed as MIC of ceftazidime at 32 ug/ml by broth microdilution method; type: functional; conditions: dose 32 µg/ml
# Escherichia coli [17] = assay: Synergistic antibacterial activity against NDM-1 producing Escherichia coli assessed ass MIC of ceftazidime/avibactam at 32 ug/ml by broth microdilution method; type: functional; conditions: dose 32 µg/ml
# Outline: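 MIC of ceftazidime-avibactam (avibactam fixed at 4 µg/mL) by CLSI broth microdilution in Mueller-Hinton broth. Used the NDM-1-producing multidrug-resistant E. coli clinical isolate SI-001M at 5 × 10⁴ CFU/well, with and without inhibitor at a fixed 32 µg/ml. No colistin added. Triplicate determinations.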
# Escherichia coli [18] = assay: Antibacterial activity against NDM-1 producing Escherichia coli in presence of colistin by broth microdilution method.; type: functional
# HeLa [19] = assay: Cytotoxicity in human HeLa cells assessed as cell lysis upto 250 uM incubated for 72 hrs by membrane integrity assay; type: cell-based
# HUVEC = assay: Cytotoxicity in human HUVEC cells assessed as reduction in cell viability upto 100 uM incubated for 72 hrs by MTT assay; type: cell-based
# [20] = Inhibition of beta-lactamase L1 (unknown origin) expressed in Escherichia coli BL21(DE3) using nitrocefin as substrate by measuring substrate hydrolysis at 200 uM preincubated for 30 mins by spectrophotometric analysis
# [21] = Inhibition of beta-lactamase VIM2 (unknown origin) expressed in Escherichia coli BL21(DE3) using imipenem as substrate by measuring substrate hydrolysis at 200 uM by spectrophotometric analysis; outline: as §2
# Escherichia coli [22] = assay: Synergistic antibacterial activity against NDM-1 producing Escherichia coli assessed as MIC of imipenem at 32 ug/ml in presence of colistin by broth microdilution method; type: functional; conditions: dose 32 µg/ml
# Escherichia coli [23] = assay: Synergistic antibacterial activity against NDM-1 producing Escherichia coli assessed as MIC of meropenem at 32 ug/ml in presence of colistin by broth microdilution method; type: functional; conditions: dose 32 µg/ml
# Outline: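 Broth microdilution per CLSI in Mueller-Hinton broth against a multidrug-resistant NDM-1-producing E. coli clinical isolate (SI-001M), inoculum 5 × 10⁴ CFU/well. […] Run in triplicate.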
# Escherichia coli [24] = assay: Synergistic antibacterial activity against NDM-1 producing Escherichia coli assessed as MIC of ceftazidime at 32 ug/ml in presence of colistin by broth microdilution method; type: functional; conditions: dose 32 µg/ml
# Escherichia coli [25] = assay: Synergistic antibacterial activity against NDM-1 producing Escherichia coli assessed ass MIC of ceftazidime/avibactam at 32 ug/ml in presence of colistin by broth microdilution method; type: functional; conditions: dose 32 µg/ml
# HeLa [26] = assay: Cytotoxicity in human HeLa cells assessed as reduction in cell viability upto 250 uM incubated for 72 hrs by MTT assay; type: cell-based
smiles,measurement,setting,value
Cc1ccccc1-c1n[nH]c(=S)n1/N=C/c1cccc(O)c1O,inhibition zone (IZ),[1],18 mm
same,inhibition,[2],68%
same,inhibition,[3],63%
same,inhibition zone (IZ),[4],15 mm
same,inhibition,[5],39%
same,Ki,[6],5.2 µM
same,inhibition,[7],65%
same,inhibition,[8],55%
Oc1ccc(/C=N/n2c(-c3ccc(-c4ccccc4)cc3)n[nH]c2=S)c(O)c1,inhibition zone (IZ),[1],14 mm
same,inhibition,[9],inactive
same,inhibition,[3],inactive
same,inhibition zone (IZ),[10],15 mm
same,Ki,[11],1.8 µM
same,inhibition,[12],inactive
same,Ki,[13],2 µM
same,inhibition,[8],inactive
same,MIC,Escherichia coli [14],8 µg/mL
same,MIC,Escherichia coli [15],16 µg/mL
same,MIC,Escherichia coli [16],> 256 µg/mL
same,MIC,Escherichia coli [17],> 256 µg/mL
same,MIC,Escherichia coli [18],> 256 µg/mL
same,Activity,HeLa [19],Non-Toxic
same,Activity,HUVEC,Non-Toxic
same,inhibition,[20],inactive
same,inhibition,[21],inactive
same,MIC,Escherichia coli [22],4 µg/mL
same,MIC,Escherichia coli [23],8 µg/mL
same,MIC,Escherichia coli [24],> 256 µg/mL
same,MIC,Escherichia coli [25],4 µg/mL
same,Activity,HeLa [26],Non-Toxic
